From ChEMBL document CHEMBL4270613, “Design, synthesis, biological evaluation and structure-activity relationship of sophoridine derivatives bearing pyrrole or indole scaffold as potential antitumor agents” (Eur J Med Chem, 2018)

Tested on: HepG2
Experiment: Antiproliferative activity against human HepG2 cells after 48 hrs by MTT assay
Format: functional, cell-based
Conditions: HepG2, 48 h
In short: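 HepG2 exposed to compounds for 48 h; MTT readout; camptothecin positive control; IC50 calculated; mean ± SD of three independent experiments, each in triplicate.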

Row | IC50 | Compound
1 | > 50 µM | c1ccc(COc2ccc(Cn3ccc4ccccc43)cc2)cc1
2 | 10.1 µM | O=C1/C(=C/c2cn(Cc3ccc(OCc4ccc(Br)cc4)cc3)c3ccccc23)CC[C@@H]2[C@H]3CCCN4CCC[C@H](CN12)[C@@H]34
3 | 30.1 µM | COc1ccc(Cn2cccc2/C=C2\CC[C@@H]3[C@H]4CCCN5CCC[C@H](CN3C2=O)[C@@H]45)cc1
4 | 4.83 µM | O=C1/C(=C/c2cn(Cc3ccc(OCc4ccc(F)cc4)cc3)c3ccccc23)CC[C@@H]2[C@H]3CCCN4CCC[C@H](CN12)[C@@H]34
5 | 6.31 µM | COc1ccc2c(c1)c(/C=C1\CC[C@@H]3[C@H]4CCCN5CCC[C@H](CN3C1=O)[C@@H]45)cn2Cc1ccc(OCc2ccc(Br)cc2)cc1
6 | 8.73 µM | O=C1/C(=C/c2cn(Cc3ccc(OC(F)(F)F)cc3)c3ccccc23)CC[C@@H]2[C@H]3CCCN4CCC[C@H](CN12)[C@@H]34
7 | 3.97 µM | COc1ccc2c(c1)c(/C=C1\CC[C@@H]3[C@H]4CCCN5CCC[C@H](CN3C1=O)[C@@H]45)cn2Cc1ccc(OCc2ccc(Cl)cc2)cc1
8 | 7.71 µM | Cc1ccc2c(c1)c(/C=C1\CC[C@@H]3[C@H]4CCCN5CCC[C@H](CN3C1=O)[C@@H]45)cn2Cc1ccc(OCc2ccccc2)cc1
9 | 15.2 µM | O=C1/C(=C/c2cccc3c2ccn3Cc2ccc(OCc3ccccc3)cc2)CC[C@@H]2[C@H]3CCCN4CCC[C@H](CN12)[C@@H]34
10 | 5.32 µM | Cc1ccc(COc2ccc(Cn3cc(/C=C4\CC[C@@H]5[C@H]6CCCN7CCC[C@H](CN5C4=O)[C@@H]67)c4ccccc43)cc2)cc1
11 | 5.86 µM | COc1ccc2c(c1)c(/C=C1\CC[C@@H]3[C@H]4CCCN5CCC[C@H](CN3C1=O)[C@@H]45)cn2Cc1ccc(OCc2ccc(C(C)(C)C)cc2)cc1
12 | 3.08 µM | O=C1/C(=C/c2cn(Cc3ccc(OCc4ccccc4)cc3)c3ccccc23)CC[C@@H]2[C@H]3CCCN4CCC[C@H](CN12)[C@@H]34
13 | 3.97 µM | O=C1/C(=C/c2cn(Cc3ccc(OCc4ccccc4)cc3)c3ccc(Br)cc23)CC[C@@H]2[C@H]3CCCN4CCC[C@H](CN12)[C@@H]34
14 | 7.22 µM | O=C1/C(=C/c2cccn2Cc2ccc(OCc3ccccc3)cc2)CC[C@@H]2[C@H]3CCCN4CCC[C@H](CN12)[C@@H]34
15 | 7.25 µM | O=C1/C(=C/c2ccc3c(ccn3Cc3ccc(OCc4ccccc4)cc3)c2)CC[C@@H]2[C@H]3CCCN4CCC[C@H](CN12)[C@@H]34
16 | 8.14 µM | COc1cccc(Cn2cc(/C=C3\CC[C@@H]4[C@H]5CCCN6CCC[C@H](CN4C3=O)[C@@H]56)c3ccccc32)c1
17 | 6.07 µM | CC(C)(C)c1ccc(COc2ccc(Cn3cc(/C=C4\CC[C@@H]5[C@H]6CCCN7CCC[C@H](CN5C4=O)[C@@H]67)c4ccccc43)cc2)cc1
18 | 12.8 µM | O=C1/C(=C/c2cn(Cc3ccc4ccccc4c3)c3ccccc23)CC[C@@H]2[C@H]3CCCN4CCC[C@H](CN12)[C@@H]34
19 | 9.96 µM | O=C1/C(=C/c2cn(Cc3ccc(OCc4ccccc4)cc3)c3ccccc23)CC[C@@H]2[C@H]3CCCN4CCC[C@@H](CN12)[C@@H]34
20 | 5.72 µM | COc1ccc2c(c1)c(/C=C1\CC[C@@H]3[C@H]4CCCN5CCC[C@H](CN3C1=O)[C@@H]45)cn2Cc1ccc(OCc2ccc(OC(F)(F)F)cc2)cc1
21 | 3.12 µM | COc1ccc2c(c1)c(/C=C1\CC[C@@H]3[C@H]4CCCN5CCC[C@H](CN3C1=O)[C@@H]45)cn2Cc1ccc(OCc2ccc(F)cc2)cc1
22 | > 50 µM | COc1ccc2c(ccn2Cc2ccc(OCc3ccccc3)cc2)c1
23 | 16.1 µM | O=C1/C(=C/c2cccn2Cc2ccc3ccccc3c2)CC[C@@H]2[C@H]3CCCN4CCC[C@H](CN12)[C@@H]34
24 | 4.18 µM | COc1ccc2c(c1)c(/C=C1\CC[C@@H]3[C@H]4CCCN5CCC[C@H](CN3C1=O)[C@@H]45)cn2Cc1ccc(OCc2ccc(C)cc2)cc1
25 | 6.01 µM | O=C1/C(=C/c2cn(Cc3ccc(OCc4ccc(OC(F)(F)F)cc4)cc3)c3ccccc23)CC[C@@H]2[C@H]3CCCN4CCC[C@H](CN12)[C@@H]34
26 | 6.17 µM | O=C1/C(=C/c2cn(Cc3ccc(OCc4ccc(Cl)cc4)cc3)c3ccccc23)CC[C@@H]2[C@H]3CCCN4CCC[C@H](CN12)[C@@H]34
27 | 14.3 µM | O=C1/C(=C/c2cn(Cc3ccc(OCc4ccccc4)cc3)c3cc(Cl)ccc23)CC[C@@H]2[C@H]3CCCN4CCC[C@H](CN12)[C@@H]34
28 | 8.23 µM | COc1ccc(Cn2cc(/C=C3\CC[C@@H]4[C@H]5CCCN6CCC[C@H](CN4C3=O)[C@@H]56)c3ccccc32)cc1

The next lines start with the compound.

Row | Compound | IC50
29 | O=C1/C(=C/c2cn(Cc3ccccc3Br)c3ccccc23)CC[C@@H]2[C@H]3CCCN4CCC[C@H](CN12)[C@@H]34 | 15.4 µM
30 | Cc1ccc(Cn2cc(/C=C3\CC[C@@H]4[C@H]5CCCN6CCC[C@H](CN4C3=O)[C@@H]56)c3ccccc32)cc1 | 9.39 µM
31 | COc1ccc(Br)c(Cn2cccc2/C=C2\CC[C@@H]3[C@H]4CCCN5CCC[C@H](CN3C2=O)[C@@H]45)c1 | 9.66 µM
32 | CC(C)(C)c1ccc(Cn2cccc2/C=C2\CC[C@@H]3[C@H]4CCCN5CCC[C@H](CN3C2=O)[C@@H]45)cc1 | 13.6 µM
33 | O=C1/C(=C/c2cccn2Cc2ccccc2Br)CC[C@@H]2[C@H]3CCCN4CCC[C@H](CN12)[C@@H]34 | 13.5 µM
34 | O=C1/C(=C/c2cn(Cc3ccc(Br)cc3)c3ccccc23)CC[C@@H]2[C@H]3CCCN4CCC[C@H](CN12)[C@@H]34 | 5.94 µM
35 | O=C1/C(=C/c2cn(Cc3ccccc3)c3ccccc23)CC[C@@H]2[C@H]3CCCN4CCC[C@H](CN12)[C@@H]34 | 6.95 µM
36 | O=C1/C(=C/c2cn(Cc3c(Cl)cccc3Cl)c3ccccc23)CC[C@@H]2[C@H]3CCCN4CCC[C@H](CN12)[C@@H]34 | 9.78 µM
37 | Cc1ccccc1Cn1cc(/C=C2\CC[C@@H]3[C@H]4CCCN5CCC[C@H](CN3C2=O)[C@@H]45)c2ccccc21 | 16.3 µM
38 | Cc1cccc(Cn2cccc2/C=C2\CC[C@@H]3[C@H]4CCCN5CCC[C@H](CN3C2=O)[C@@H]45)c1 | 18.1 µM
39 | COc1cc(Cn2cc(/C=C3\CC[C@@H]4[C@H]5CCCN6CCC[C@H](CN4C3=O)[C@@H]56)c3ccccc32)cc(OC)c1 | 6.88 µM
40 | O=C1/C(=C/c2cn(Cc3ccc(Cl)cc3)c3ccccc23)CC[C@@H]2[C@H]3CCCN4CCC[C@H](CN12)[C@@H]34 | 6.59 µM
41 | O=C1/C(=C/c2cccn2Cc2ccc(Br)cc2)CC[C@@H]2[C@H]3CCCN4CCC[C@H](CN12)[C@@H]34 | 12.6 µM
42 | COc1cc(Cn2cccc2/C=C2\CC[C@@H]3[C@H]4CCCN5CCC[C@H](CN3C2=O)[C@@H]45)cc(OC)c1 | 21.2 µM
43 | O=C1/C(=C/c2cccn2Cc2ccccc2Cl)CC[C@@H]2[C@H]3CCCN4CCC[C@H](CN12)[C@@H]34 | 17.4 µM
44 | CC(C)(C)c1ccc(Cn2cc(/C=C3\CC[C@@H]4[C@H]5CCCN6CCC[C@H](CN4C3=O)[C@@H]56)c3ccccc32)cc1 | 4.57 µM

Row | Compound | IC50
45 | O=C1/C(=C/c2cccn2Cc2ccc(Cl)cc2)CC[C@@H]2[C@H]3CCCN4CCC[C@H](CN12)[C@@H]34 | 13.5 µM
46 | O=C1/C(=C/c2cn(Cc3ccccc3Cl)c3ccccc23)CC[C@@H]2[C@H]3CCCN4CCC[C@H](CN12)[C@@H]34 | 9.05 µM
47 | COc1ccc(Br)c(Cn2cc(/C=C3\CC[C@@H]4[C@H]5CCCN6CCC[C@H](CN4C3=O)[C@@H]56)c3ccccc32)c1 | 4.16 µM
48 | Cn1cccc1/C=C1\CC[C@@H]2[C@H]3CCCN4CCC[C@H](CN2C1=O)[C@@H]34 | > 100 µM
49 | Cc1cc(C)cc(Cn2cc(/C=C3\CC[C@@H]4[C@H]5CCCN6CCC[C@H](CN4C3=O)[C@@H]56)c3ccccc32)c1 | 4.56 µM
50 | Cc1cccc(Cn2cc(/C=C3\CC[C@@H]4[C@H]5CCCN6CCC[C@H](CN4C3=O)[C@@H]56)c3ccccc32)c1 | 8.27 µM
51 | O=C1/C(=C/c2cccn2Cc2cccc(Cl)c2)CC[C@@H]2[C@H]3CCCN4CCC[C@H](CN12)[C@@H]34 | 16.6 µM
52 | COc1cccc(Cn2cccc2/C=C2\CC[C@@H]3[C@H]4CCCN5CCC[C@H](CN3C2=O)[C@@H]45)c1 | 17.2 µM
53 | Cc1ccc(Cn2cccc2/C=C2\CC[C@@H]3[C@H]4CCCN5CCC[C@H](CN3C2=O)[C@@H]45)cc1 | 17.3 µM
54 | O=C1/C(=C/c2cccn2Cc2ccc(OC(F)(F)F)cc2)CC[C@@H]2[C@H]3CCCN4CCC[C@H](CN12)[C@@H]34 | 26.5 µM
55 | Cc1cc(C)cc(Cn2cccc2/C=C2\CC[C@@H]3[C@H]4CCCN5CCC[C@H](CN3C2=O)[C@@H]45)c1 | 14.8 µM
56 | O=C1/C(=C/c2cn(Cc3cccc(Br)c3)c3ccccc23)CC[C@@H]2[C@H]3CCCN4CCC[C@H](CN12)[C@@H]34 | 8.62 µM
57 | Cc1ccccc1Cn1cccc1/C=C1\CC[C@@H]2[C@H]3CCCN4CCC[C@H](CN2C1=O)[C@@H]34 | 25.3 µM
58 | O=C1/C(=C/c2cccn2Cc2ccccc2)CC[C@@H]2[C@H]3CCCN4CCC[C@H](CN12)[C@@H]34 | 10.9 µM
59 | O=C1/C(=C/c2cccn2Cc2ccc(F)cc2)CC[C@@H]2[C@H]3CCCN4CCC[C@H](CN12)[C@@H]34 | 29.4 µM
60 | CC(C)(C)c1cc(Cn2cccc2/C=C2\CC[C@@H]3[C@H]4CCCN5CCC[C@H](CN3C2=O)[C@@H]45)cc(C(C)(C)C)c1 | 18.1 µM
